Activity calls are given as the source filed them. No cut-off for these calls is given here.
Experiments:
[1] = target: Acyl-CoA (8-3)-desaturase (Rattus norvegicus) (UniProt Q920R3); assay: Inhibition of delta5 desaturase in Sprague-Dawley rat liver microsome at 10 uM; type: microsomes
[2] = test system: Rattus norvegicus; assay: In vivo inhibition of SCD1 in Lewis rat liver microsome at 15 mg/kg, ip administered qd for 2 days; type: functional; details: 48 h, route intraperitoneal
Method in brief: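 Lewis rats fed high-carbohydrate diet for one week, fasted 4 h, then dosed orally (0.1–1 mg/kg in 0.2% Tween 20/1% CMC; n = 4), killed 4 h later; ip arm 15 mg/kg once daily for two days. Liver microsomes prepared, SCD1 activity measured by tritiated water release from [9,10-3H]stearoyl-CoA. Mean ± SD of at least four rats.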

[3] = Metabolic stability in rat liver microsome after 30 mins by LC/MS/MS analysis; type: ADME; details: liver microsomes, read-out: Stability
Method in brief: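 Compound incubated 30 min with rat liver microsomes; percent parent remaining by LC/MS/MS.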

[4] = target: T1, Acyl-CoA desaturase 1 (Mus musculus, UniProt P13516); assay: Inhibition of SCD1 in ICR mouse liver microsome using [9,10 3H]- stearoyl-Coenzyme A substrate assessed as decreased production of tritiated water after 20 min by scintillation counting analysis
T1 sequence (P13516 whole entry): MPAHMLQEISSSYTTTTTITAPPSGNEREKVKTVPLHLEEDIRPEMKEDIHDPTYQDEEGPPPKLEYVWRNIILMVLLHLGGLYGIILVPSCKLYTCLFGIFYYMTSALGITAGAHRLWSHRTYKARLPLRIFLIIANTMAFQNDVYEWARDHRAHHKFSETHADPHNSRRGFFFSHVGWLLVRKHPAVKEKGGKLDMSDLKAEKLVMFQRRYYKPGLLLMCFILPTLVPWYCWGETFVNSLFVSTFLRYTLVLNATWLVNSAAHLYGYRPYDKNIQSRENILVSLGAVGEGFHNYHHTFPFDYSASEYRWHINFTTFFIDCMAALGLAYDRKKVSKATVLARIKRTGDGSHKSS

[5] = Apparent permeability from apical to basolateral side in human Caco2 cells; type: ADME, cell-based; details: Caco-2
Method in brief: (§1)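 Caco-2 monolayers; apparent permeability a-to-b and b-to-a reported in 10⁻⁶ cm/s.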

[6] = target: Acyl-CoA 6-desaturase (Rattus norvegicus) (UniProt Q9Z122); assay: Inhibition of delta6 desaturase in Sprague-Dawley rat liver microsome using cis,cis-9,12-octadecadienoic acid substrate at 10 uM
Chain of Acyl-CoA 6-desaturase (Rattus norvegicus) (Q9Z122 whole entry, looked up): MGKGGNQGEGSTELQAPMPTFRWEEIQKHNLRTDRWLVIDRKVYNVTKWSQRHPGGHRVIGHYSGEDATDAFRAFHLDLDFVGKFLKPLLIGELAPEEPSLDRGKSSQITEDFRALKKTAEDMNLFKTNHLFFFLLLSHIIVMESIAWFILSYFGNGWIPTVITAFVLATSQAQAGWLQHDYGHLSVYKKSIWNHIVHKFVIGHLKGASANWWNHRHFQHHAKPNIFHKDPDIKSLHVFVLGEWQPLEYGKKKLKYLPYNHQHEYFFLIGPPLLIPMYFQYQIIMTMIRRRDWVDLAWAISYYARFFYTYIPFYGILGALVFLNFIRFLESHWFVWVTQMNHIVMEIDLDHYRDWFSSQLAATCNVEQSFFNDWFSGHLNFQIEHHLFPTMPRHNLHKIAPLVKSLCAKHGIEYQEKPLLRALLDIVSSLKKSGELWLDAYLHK

[7] = target: T2, Stearoyl-CoA desaturase (Homo sapiens, UniProt O00767); assay: Inhibition of SCD1 in human HepG2 cells using [14C]-stearate substrate assessed as decreased production of [14C]-oleic acid after 24 hrs; type: cell-based
T2 sequence (O00767 whole entry): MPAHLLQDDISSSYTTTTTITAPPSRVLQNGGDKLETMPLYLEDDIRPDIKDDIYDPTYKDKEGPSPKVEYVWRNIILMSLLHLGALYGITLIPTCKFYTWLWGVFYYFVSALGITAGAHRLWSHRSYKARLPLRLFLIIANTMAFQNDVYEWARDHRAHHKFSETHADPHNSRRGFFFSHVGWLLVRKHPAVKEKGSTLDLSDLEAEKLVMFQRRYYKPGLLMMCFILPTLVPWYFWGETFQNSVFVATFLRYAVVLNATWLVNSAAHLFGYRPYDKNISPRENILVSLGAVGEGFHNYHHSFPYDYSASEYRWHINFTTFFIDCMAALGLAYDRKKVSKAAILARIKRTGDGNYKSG

[8] = Apparent permeability from basolateral to apical side in human Caco2 cells; type: ADME, cell-based; details: Caco-2; method in brief: as §1
[9] = Clearance in Lewis rat at 3 mg/kg, iv; type: ADME, organism-based; parameters: dose 3 mg/kg, route intravenous; details: in vivo
Method in brief: (§2)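 Lewis rats, IV 3 mg/kg and PO 10 mg/kg unless otherwise stated (some at PO 5 mg/kg, IV 1 mg/kg, or IV 1/PO 2 mg/kg). At least two rats IV, three rats PO, averaged. Plasma t1/2 (h), AUC 0–∞ (μM·h), Vss (L/kg), clearance ((L/h)/kg), Cmax (μM), Tmax (h), oral bioavailability (%).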

[10] = Volume of distribution at steady state in Lewis rat at 3 mg/kg, iv; type: ADME, organism-based; parameters: dose 3 mg/kg, route intravenous; details: in vivo, read-out: Vdss; method in brief: as §2
[11] = Tmax in Lewis rat at 5 mg/kg, po; type: ADME, organism-based; parameters: dose 5 mg/kg, route oral; details: in vivo; method in brief: as §2
[12] = Oral bioavailability in Lewis rat at 5 mg/kg; type: ADME, organism-based; details: in vivo; method in brief: as §2
[13] = Half life in Lewis rat at 3 mg/kg, iv; type: ADME, organism-based; parameters: dose 3 mg/kg, route intravenous; details: in vivo; method in brief: as §2
[14] = Cmax in Lewis rat at 5 mg/kg, po; type: ADME, organism-based; parameters: dose 5 mg/kg, route oral; details: in vivo; method in brief: as §2
[15] = target: CYP2D6 (Homo sapiens, UniProt P10635); assay: Inhibition of CYP2D6 (unknown origin) at 10 uM; type: ADME
Chain of CYP2D6 (P10635 whole entry): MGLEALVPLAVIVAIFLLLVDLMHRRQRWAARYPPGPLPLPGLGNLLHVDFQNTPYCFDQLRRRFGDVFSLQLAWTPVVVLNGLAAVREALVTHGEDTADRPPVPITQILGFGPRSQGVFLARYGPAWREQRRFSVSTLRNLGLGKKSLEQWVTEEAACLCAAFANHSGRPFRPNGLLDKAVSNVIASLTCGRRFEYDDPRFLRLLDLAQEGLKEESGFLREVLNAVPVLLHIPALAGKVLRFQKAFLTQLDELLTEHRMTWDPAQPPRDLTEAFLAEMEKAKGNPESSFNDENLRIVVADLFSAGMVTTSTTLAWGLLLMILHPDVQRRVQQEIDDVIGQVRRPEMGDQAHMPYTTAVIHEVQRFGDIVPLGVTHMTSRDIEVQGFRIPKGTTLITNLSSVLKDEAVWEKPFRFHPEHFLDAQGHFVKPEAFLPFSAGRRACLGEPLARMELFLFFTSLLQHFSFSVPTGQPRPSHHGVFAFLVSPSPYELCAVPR

[16] = Protein binding in plasma (unknown origin); type: ADME, cell-free; details: read-out: PPB (converted)
[17] = target: CYP3A4 (Homo sapiens, UniProt P08684); assay: Inhibition of CYP3A4 (unknown origin) at 10 uM; type: ADME
Chain of CYP3A4 (P08684 whole entry): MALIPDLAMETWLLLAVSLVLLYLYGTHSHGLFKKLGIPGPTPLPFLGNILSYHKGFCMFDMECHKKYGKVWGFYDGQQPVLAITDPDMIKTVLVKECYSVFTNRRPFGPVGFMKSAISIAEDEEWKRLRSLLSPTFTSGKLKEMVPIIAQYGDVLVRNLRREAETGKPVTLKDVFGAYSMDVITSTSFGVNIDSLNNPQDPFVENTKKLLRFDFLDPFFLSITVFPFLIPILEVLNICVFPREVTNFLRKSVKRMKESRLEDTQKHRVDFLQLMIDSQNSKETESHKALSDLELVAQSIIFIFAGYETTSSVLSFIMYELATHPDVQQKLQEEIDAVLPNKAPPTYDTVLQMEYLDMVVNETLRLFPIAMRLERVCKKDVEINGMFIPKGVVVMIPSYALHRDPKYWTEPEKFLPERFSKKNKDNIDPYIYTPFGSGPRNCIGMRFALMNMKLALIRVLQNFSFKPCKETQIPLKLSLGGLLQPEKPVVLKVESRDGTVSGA

[18] = target: CYP2C19 (Homo sapiens, UniProt P33261); assay: Inhibition of CYP2C19 (unknown origin) at 10 uM; type: ADME
Chain of CYP2C19 (P33261 whole entry): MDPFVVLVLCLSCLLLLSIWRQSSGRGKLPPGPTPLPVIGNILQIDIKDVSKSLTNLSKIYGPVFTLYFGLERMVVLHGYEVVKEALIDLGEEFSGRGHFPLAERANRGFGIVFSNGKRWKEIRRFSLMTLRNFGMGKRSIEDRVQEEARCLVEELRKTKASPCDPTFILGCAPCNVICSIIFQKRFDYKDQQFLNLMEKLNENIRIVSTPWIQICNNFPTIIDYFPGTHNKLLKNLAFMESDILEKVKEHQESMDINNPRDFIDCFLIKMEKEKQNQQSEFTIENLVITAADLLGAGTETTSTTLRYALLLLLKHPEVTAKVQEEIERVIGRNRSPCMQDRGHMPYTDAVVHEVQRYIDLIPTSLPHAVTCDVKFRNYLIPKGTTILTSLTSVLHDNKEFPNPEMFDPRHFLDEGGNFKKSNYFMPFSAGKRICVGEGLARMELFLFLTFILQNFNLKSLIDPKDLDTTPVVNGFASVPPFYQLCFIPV

[19] = target: CYP2C9 (Homo sapiens, UniProt P11712); assay: Inhibition of CYP2C9 (unknown origin) at 10 uM; type: ADME
Chain of CYP2C9 (P11712 whole entry): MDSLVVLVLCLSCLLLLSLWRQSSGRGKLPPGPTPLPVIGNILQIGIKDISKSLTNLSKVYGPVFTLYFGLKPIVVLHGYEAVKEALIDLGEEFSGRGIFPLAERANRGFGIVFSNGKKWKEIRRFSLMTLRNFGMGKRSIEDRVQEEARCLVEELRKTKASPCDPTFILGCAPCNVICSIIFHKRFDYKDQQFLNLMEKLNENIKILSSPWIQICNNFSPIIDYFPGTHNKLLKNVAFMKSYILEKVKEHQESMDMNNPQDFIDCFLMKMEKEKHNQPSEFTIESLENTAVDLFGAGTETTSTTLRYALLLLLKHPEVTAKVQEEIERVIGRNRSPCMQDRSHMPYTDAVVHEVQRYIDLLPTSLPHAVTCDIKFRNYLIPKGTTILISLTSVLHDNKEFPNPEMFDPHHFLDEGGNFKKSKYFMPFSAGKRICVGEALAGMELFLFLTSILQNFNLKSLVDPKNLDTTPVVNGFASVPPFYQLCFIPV

[20] = test system: Rattus norvegicus; assay: In vivo inhibition of SCD1 in Lewis rat liver microsome at 1 mg/kg, po after 4 hrs

Chain of Acyl-CoA (8-3)-desaturase (Rattus norvegicus) (Q920R3 whole entry, looked up): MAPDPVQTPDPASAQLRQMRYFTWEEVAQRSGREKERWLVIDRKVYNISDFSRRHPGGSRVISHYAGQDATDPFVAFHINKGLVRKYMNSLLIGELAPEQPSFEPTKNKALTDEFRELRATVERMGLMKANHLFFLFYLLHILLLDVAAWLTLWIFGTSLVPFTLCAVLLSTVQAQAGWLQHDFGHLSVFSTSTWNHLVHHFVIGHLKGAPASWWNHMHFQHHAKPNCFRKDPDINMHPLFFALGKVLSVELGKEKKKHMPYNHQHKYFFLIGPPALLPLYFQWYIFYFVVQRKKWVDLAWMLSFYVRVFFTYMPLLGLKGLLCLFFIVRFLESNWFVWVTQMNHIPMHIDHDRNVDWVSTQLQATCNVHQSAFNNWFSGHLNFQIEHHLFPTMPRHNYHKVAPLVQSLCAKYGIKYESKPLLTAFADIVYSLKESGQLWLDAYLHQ

Row | inhibition [1] | remaining at 0.5 h [3] | IC50 [4] | Papp A→B [5] | inhibition [6] | IC50 [7] | Papp B→A [8] | clearance [9] | Vd [10] | Tmax [11] | bioavailability [12] | half-life [13] | Cmax [14] | inhibition at 10 µM [15] | fraction unbound [16] | inhibition at 10 µM [17] | inhibition at 10 µM [18] | inhibition at 10 µM [19] | SMILES | inhibition in vivo at 15 mg/kg [2] | inhibition [20]
1 | inactive | 36% | 72 nM | 21 ×10⁻⁶ cm/s | inactive | 62 nM | 21 ×10⁻⁶ cm/s |  |  |  |  |  |  |  |  |  |  |  | Cc1cc(C(=O)N2CCN(c3ccc(C(=O)NCCC4CC4)nn3)CC2)c(C(F)(F)F)o1 | < 30% | 
2 | inactive | 76% | 25 nM | 24 ×10⁻⁶ cm/s | inactive |  | 22 ×10⁻⁶ cm/s | 31.7 mL/min/kg | 2.2 L/kg | 1 h | 46% | 1 h | 900 nM |  |  |  |  |  | O=C(NCCC1CC1)c1ccc(N2CCN(C(=O)c3ccccc3C(F)(F)F)CC2)nn1 | > 60% | 
3 |  | 57% | 26 nM | 25 ×10⁻⁶ cm/s |  |  |  |  |  |  |  |  |  | < 50% | 0.22 | < 50% | < 50% | < 50% | CC(C)CCNC(=O)c1ccc(N2CCN(C(=O)c3ccccc3C(F)(F)F)CC2)nn1 | 40% | 
4 | inactive | 65% | 7 nM | 2 ×10⁻⁶ cm/s | inactive |  | 2 ×10⁻⁶ cm/s |  |  |  |  |  |  |  |  |  |  |  | O=C(Nc1ccc(Cl)cc1)c1ccc(N2CCN(C(=O)c3ccccc3C(F)(F)F)CC2)nn1 |  | Active
